Calls of active or inactive are those of the source. No cut-off for these calls is given here.
Columns and labels:
[1] = target: T1, Signal transducer and transcription activator 6 (Mus musculus) (UniProt P52633); assay: Inhibition of IL4-induced STAT6 phosphorylation at Y641 in CD4+ T lymphocytes isolated from C57BL/6J mouse preincubated for 2 hrs followed by activation with plate-bound anti-CD3/anti-CD28 and IL4 for 15 mins by Western blot analysis; format: cell-based
T1 sequence (whole entry): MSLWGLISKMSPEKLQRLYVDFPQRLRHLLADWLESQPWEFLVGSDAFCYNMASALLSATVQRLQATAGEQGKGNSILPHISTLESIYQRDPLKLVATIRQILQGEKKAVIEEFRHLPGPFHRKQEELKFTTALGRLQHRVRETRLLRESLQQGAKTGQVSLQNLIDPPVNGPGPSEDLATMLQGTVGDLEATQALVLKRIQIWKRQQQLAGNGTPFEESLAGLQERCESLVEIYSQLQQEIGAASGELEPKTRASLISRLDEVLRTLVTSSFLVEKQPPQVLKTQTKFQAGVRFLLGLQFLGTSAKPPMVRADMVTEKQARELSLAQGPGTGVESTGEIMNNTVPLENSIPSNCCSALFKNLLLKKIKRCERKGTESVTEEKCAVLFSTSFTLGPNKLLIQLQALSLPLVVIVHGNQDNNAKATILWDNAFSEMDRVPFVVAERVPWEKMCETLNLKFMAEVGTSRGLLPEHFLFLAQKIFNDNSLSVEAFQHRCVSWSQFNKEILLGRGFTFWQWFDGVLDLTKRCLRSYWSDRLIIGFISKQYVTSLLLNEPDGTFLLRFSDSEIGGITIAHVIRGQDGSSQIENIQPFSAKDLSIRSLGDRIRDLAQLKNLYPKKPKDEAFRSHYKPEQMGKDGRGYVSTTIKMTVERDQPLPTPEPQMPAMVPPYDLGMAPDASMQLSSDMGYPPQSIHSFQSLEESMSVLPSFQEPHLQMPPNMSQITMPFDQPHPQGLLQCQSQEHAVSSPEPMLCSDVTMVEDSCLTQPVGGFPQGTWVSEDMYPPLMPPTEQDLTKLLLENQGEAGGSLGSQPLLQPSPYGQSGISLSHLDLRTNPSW
Outline: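 CD4+ T cells from C57BL/6J mice, sorted by AutoMACS; activated 15 min with plate-bound anti-CD3 and/or anti-CD28 with IL-2, IL-6 or IL-4; lysed with protease inhibitors plus 10 mM NaF and 1 mM Na3VO4; Bradford-normalised immunoblots for pSTAT1 (Tyr701), pSTAT5 (Tyr694), pSTAT6 (Tyr641) and total STATs.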

[2] = Cytotoxicity against human BEAS2B cells assessed as cell viability after 72 hrs by MTS assay; format: cell-based; details: beas-2b
Outline: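 Beas-2B seeded at 2000 cells/well; 10 mM DMSO stocks serially diluted in DMSO and equal amounts added to cultures; 72 h at 37 °C; medium replaced by 1:5 MTS/PBS, 1 h further incubation; viable cells read as optical density at 490 nm.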

inhibition [1]: Active
Structure (SMILES): C/C(=C\C(=O)N[C@H](C(=O)N1CCC[C@H]1C(=O)N(C)c1ccccc1)C(C)(C)C)c1ccc(C(F)(F)P(=O)(OCOC(=O)C(C)(C)C)OCOC(=O)C(C)(C)C)cc1
Activity [2]: Non-toxic
